Measured values from ChEMBL document CHEMBL1123419, “Synthesis and antiviral activity of sulfonamidobenzophenone oximes and sulfonamidobenzamides” (1986).
≈ marks a conversion by molar mass, not a printed value.

How the values were obtained:
Poliovirus 1 = test: microbe, parasite or virus in culture; format: functional; conditions: Enterovirus C; read-out: ED50 (the source's name)
CV-1 [1] = test: Compound was evaluated for chemotherapeutic index in CV-1 cells (chemotherapeutic index=50% cytotoxic dose/50% effective dose); format: functional, Cercopithecidae
Summary of the method: (§1)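 Index = 50% cytotoxic dose / 50% plaque-inhibition dose. For cytotoxicity, 200 cells/mL in suspension were mixed with 10% FBS MEM carrying serial compound dilutions and incubated 7 days at 37 °C under 5% CO2. Colonies were stained with 1% crystal violet and counted, and the 50% cytotoxic dose was read from the dose-response curve.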

HeLa [2] = test: Antiviral activity was measured against Hela cells injected with rhinovirus 19; format: functional, Homo sapiens
Summary of the method: (§2)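 Rhinovirus spectrum in Hela cells: infected cultures were kept 3 days at 33 °C, stained with crystal violet and examined microscopically for cytopathic effect. The end point was 50% inhibition.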

HeLa [3] = test: Antiviral activity was measured against Hela cells injected with coxsackie virus type B4; format: functional, Homo sapiens
Summary of the method: (§3)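 Plaque reduction: confluent monolayers were infected with 100-200 PFU. Hela (Ohio) cells were used for rhinoviruses 10 and 1A and coxsackieviruses B4 and A9, CV-1 for poliovirus type 1 Mahoney, and LLC-MK2 for enterovirus 70. Cells were overlaid with 2.0% agar in MEM plus 4% FBS containing serial compound concentrations. Incubation was 37 °C for polio/coxsackie and 33 °C for rhino/enterovirus, with a neutral red (0.004%) second overlay. ED50 was taken from the dose-response curve.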

HeLa [4] = test: Antiviral activity was measured against Hela cells injected with rhinovirus 1A; format: functional, Homo sapiens
Summary of the method: as §2

CV-1 [5] = test: Compound was evaluated for its failure of virucidal activity in poliovirus infected CV-1 cells at 5 ug/mL. virus titer 7.1*10e7 PFU/mL; format: functional, Cercopithecidae
CV-1 [6] = test: Compound was evaluated for its failure of virucidal activity in poliovirus infected CV-1 cells at 50 ug/mL. virus titer 7.4*10e7 PFU/mL; format: functional, Cercopithecidae
HeLa [7] = test: Antiviral activity was measured against Hela cells injected with rhinovirus 10; format: functional, Homo sapiens
Summary of the method: as §2

Enterovirus = test: Antiviral activity against rhinovirus 1A using plaque-inhibition assay; format: functional; conditions: read-out: ED50 (the source's name)
Summary of the method: as §3

HeLa [8] = test: Antiviral activity was measured against Hela cells injected with coxsackie virus type A9; format: functional, Homo sapiens
Summary of the method: as §3

HeLa [9] = test: Antiviral activity was measured against Hela cells injected with rhinovirus 26; format: functional, Homo sapiens
Summary of the method: as §2

CV-1 [10] = test: Chemotherapeutic index in CV-1 cells (chemotherapeutic index=50% cytotoxic dose/50% effective dose).; format: functional, Cercopithecidae
Summary of the method: as §1

CV-1 [11] = test: Compound was evaluated for its failure of virucidal activity in poliovirus infected CV-1 cells at 0.5 ug/mL. virus titer 6.6*10e7 PFU/mL; format: functional, Cercopithecidae
CV-1 [12] = test: Effect on time of addiction in poliovirus infected CV-1 cells treated with 1 ug/mL of compound at 3 h. virus titer 1.6*10e9; format: functional, Cercopithecidae
CV-1 [13] = test: Effect on time of addiction in poliovirus infected CV-1 cells treated with 1 ug/mL of compound at 1 h. virus titer 3.6*10e8; format: functional, Cercopithecidae
CV-1 [14] = test: Effect on time of addiction in poliovirus infected CV-1 cells treated with 1 ug/mL of compound at 2 h. virus titer 5.0*10e8; format: functional, Cercopithecidae
CV-1 [15] = test: Effect on time of addiction in poliovirus infected CV-1 cells treated with 1 ug/mL of compound at 4 h. virus titer 3.1*10e9; format: functional, Cercopithecidae
LLC-MK2 = test: Antiviral activity was measured against LLC-MK2 cells injected with enterovirus 70; format: functional, Cercopithecidae
Summary of the method: as §3

CV-1 [16] = test: Compound was evaluated for its failure of virucidal activity in poliovirus infected CV-1 cells at 0.5 ug/mL. virus titer 6.4*10e7 PFU/mL; format: functional, Cercopithecidae
CV-1 [17] = test: Effect on time of addiction in poliovirus infected CV-1 cells treated with 1 ug/mL of compound at 0 h. virus titer 4.8*10e8; format: functional, Cercopithecidae
CV-1 [18] = test: Effect on time of addiction in poliovirus infected CV-1 cells treated with 1 ug/mL of compound at 5 h. virus titer 4.3*10e9; format: functional, Cercopithecidae
CV-1 [19] = test: Compound was evaluated for its failure of virucidal activity in poliovirus infected CV-1 cells at 5 ug/mL. virus titer 7.6*10e7 PFU/mL; format: functional, Cercopithecidae

Structure (SMILES) | EC50 (Poliovirus 1) [µg/mL] | ED50 (HeLa [2]) [µg/mL] | ED50 (HeLa [3]) [µg/mL] | ED50 (HeLa [4]) [µg/mL] | Inhibition (CV-1 [6]) [%] | ED50 (HeLa [7]) [µg/mL] | EC50 (Enterovirus) [µg/mL] | ED50 (HeLa [8]) [µg/mL] | ED50 (HeLa [9]) [µg/mL] | Chemotherapeutic index (CV-1 [10]) | other results
CN(C)S(=O)(=O)Nc1cccc(/C(=N/O)c2cccc(N)c2)c1 | 0.7 (≈ 2.09 µM) |  |  |  |  |  |  |  |  |  | Chemotherapeutic index (CV-1 [1]): 66
CN(C)S(=O)(=O)Nc1ccc(C(=O)Nc2ccc(Br)cc2)cc1 | 0.3 (≈ 0.753 µM) | 0.6 (≈ 1.51 µM) | 4 (≈ 10 µM) | 0.68 (≈ 1.71 µM) | 0 | 0.42 (≈ 1.05 µM) | 0.26 (≈ 0.653 µM) | 5.2 (≈ 13.1 µM) | 0.68 (≈ 1.71 µM) | 600 | Inhibition (CV-1 [5]): 0%; Inhibition (CV-1 [11]): 12%
CN(C)S(=O)(=O)Nc1ccc(C(=O)NCCCCc2ccccc2)cc1 | 0.09 (≈ 0.24 µM) | 0.12 (≈ 0.32 µM) | 0.42 (≈ 1.12 µM) | 0.12 (≈ 0.32 µM) | 0 | 0.09 (≈ 0.24 µM) | 0.13 (≈ 0.346 µM) | 0.4 (≈ 1.07 µM) | 0.13 (≈ 0.346 µM) | 18 | Inhibition (CV-1 [12]): 61%; Inhibition (CV-1 [13]): 91.2%; Inhibition (CV-1 [14]): 87.8%; Inhibition (CV-1 [15]): 24.4%; ED50 (LLC-MK2): 0.7 µg/mL (≈ 1.86 µM); Inhibition (CV-1 [16]): 10%; Inhibition (CV-1 [17]): 88.3%; Inhibition (CV-1 [18]): 0%; Inhibition (CV-1 [19]): 3%
